# The source made the active and inactive calls. No cut-off for these calls is given here.
# Columns and labels:
# Homo sapiens [1] = species on record: Homo sapiens; assay: (§1) Suppression of okadaic acid-induced inhibition of PP1/PP2A in human SHSY-5Y cells at 0.1 uM using pNPP as substrate assessed as remaining total phosphatase activity incubated for 30 mins by colorimetric assay (reference value: 68 +/- 2%); assay type: cell-based
# Outline: (§2)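 SH-SY5Y cells treated with compound at 0.1 μM plus okadaic acid 15 nM (24 h preincubation, then coincubation). Medium removed; assay buffer with pNPP (10 mM) added, 30 min at 37 °C in the dark, absorbance at 405 nm. For Ser/Thr activity, 1 mM orthovanadate added to the buffer. Expressed as % of untreated cells; at least four experiments.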
# SH-SY5Y [2] = assay: Neuroprotective activity in human SH-SY5Y cells assessed as reversal of okadaic acid-induced cytotoxicity at 0.1 uM preincubated for 24 hrs followed by […] by MTT assay; assay type: functional
# Homo sapiens [3] = species on record: Homo sapiens; assay: as §1, with “Ser/Thr” for “total”, “mins in presence of tyrosine phosphatase inhibitor sodium orthovanadate” for “mins”, “61” for “68”, “3%)” for “2%)”; assay type: cell-based; outline: as §2
# SH-SY5Y [4] = assay: Cytotoxicity against human SH-SY5Y cells assessed as reduction of cell viability at <10 uM incubated for 48 hrs by MTT assay; assay type: cell-based
# Outline: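 SH-SY5Y cells exposed to compounds for 48 h; viability read by MTT reduction (final 0.3 mg/mL, 2 h at 37 °C in the dark), formazan dissolved in DMSO, absorbance at 540 nm, expressed as % of untreated cells.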
# [5] = test system: Voltage-gated calcium channel; assay: Inhibition of VGCC in human SHSY-5Y cells assessed as reduction of K+-evoked cytosolic ca2+ at 1 uM incubated for 10 mins prior to KCl addition by Fluo-4-AM probe-based fluorescence analysis; assay type: cell-based
# Outline: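 SH-SY5Y cells at confluence (48 h after seeding) loaded with 10 μM Fluo-4/AM plus 0.2% pluronic in Krebs–HEPES (pH 7.4) for 45 min at 37 °C, then washed. Compound at 1 μM for 10 min, then KCl 70 mM. Ex 485/em 520 nm; signal normalized to Fmax (Triton X-100) minus Fmin (MnCl2). At least six experiments versus K+ response without compound.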
# Bos taurus [6] = species on record: Bos taurus; assay: Inhibition of VGCC in bovine chromaffin cells assessed as reduction in depolarization-evoked Ca2+ current at 1 uM at -80 mV holding potential using 50 millisec depolarization pulses every 20 secs in presence of […] N and P/Q type VGCC blocker omega-conotoxin MV2C by patch clamp method; assay type: cell-based
# Bos taurus [7] = species on record: Bos taurus; assay: Inhibition of VGCC in bovine chromaffin cells assessed as reduction in depolarization-evoked Ca2+ current at 1 uM at -80 mV holding potential using 50 millisec depolarization pulses every 20 secs by patch clamp method; assay type: cell-based
# Bos taurus [8] = species on record: Bos taurus; assay: Inhibition of VGCC in bovine chromaffin cells assessed as potentiation of compound-induced of reduction in depolarization-evoked Ca2+ current at 1 uM at -80 mV holding potential using 50 millisec depolarization pulses every 20 secs in presence of L-type VGCC blocker nifedipine by patch clamp method; assay type: cell-based
# Hippocampal neurone = assay: (§3) Neuroprotective activity in Sprague-Dawley rat hippocampal cells assessed as reversal of glutamate-induced cytotoxicity at 10 uM incubated for 4 hrs by MTT assay; assay type: functional
# Outline: (§4)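 Hippocampal slices from 2-month-old Sprague–Dawley rats stabilized 45 min at 34 °C, then coincubated 4 h with compound and glutamate 1 mM. Viability by MTT (0.3 mg/mL, 30 min), absorbance at 540 nm. Reported as % protection relative to glutamate-only slices; at least four tissue batches in quadruplicate.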
# Cortical neurone [9] = assay: Cytotoxicity against rat cortical motor neurons assessed as reduction of cell viability at 1 uM incubated for 48 hrs by MTT assay; assay type: cell-based
# Outline: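 Rat cortical motor neurons in neurobasal medium with 2% B-27 on poly-D-lysine, grown 8−10 days to a dense network, then exposed to compound for 48 h. Viability read by MTT (0.3 mg/mL final, 30 min, 37 °C, dark), formazan dissolved in DMSO, absorbance 540 nm, expressed as % of untreated cells.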
# Cortical neurone [10] = assay: Neuroprotective activity in rat cortical motor neurons assessed as reversal of veratridine-induced cytotoxicity at 0.1 uM incubated for 24 hrs followed by coincubation with veratridine for 24 hrs by MTT assay; assay type: functional
# [11] = as §3; assay type: functional, Hippocampal neurone; outline: as §4
# [12] = test system: Voltage-gated calcium channel; assay: Inhibition of VGCC in human SHSY-5Y cells assessed as reduction of K+-evoked cytosolic ca2+ at 3 uM incubated for 10 mins prior to KCl addition by Fluo-4-AM probe-based fluorescence analysis; assay type: cell-based
# Outline: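 SH-SY5Y cells grown to confluence over 48 h, then loaded with 10 μM Fluo-4/AM and 0.2% pluronic acid in Krebs–HEPES (pH 7.4) for 45 min at 37 °C and washed. Compound added 10 min before depolarisation with KCl 70 mM. Fluorescence read at ex 485/em 520 nm and normalised to Fmax (Triton X-100) and Fmin (MnCl2). Inhibition taken against the K+ response without compound; ≥6 experiments.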
smiles,measurement,setting,value
C#CCn1cc(CN2CCCCC2)c2cc(Br)ccc21,Activity,Homo sapiens [1],77%
same,Activity,SH-SY5Y [2],47%
same,Activity,Homo sapiens [3],72%
same,Activity,SH-SY5Y [4],Non-Toxic
same,inhibition (INH),[5],42%
Cc1ccc2c(c1)c(CN(C)C)cn2CCCCN1CCCCC1,Activity,Homo sapiens [1],74%
same,Activity,SH-SY5Y [2],37%
same,Activity,Homo sapiens [3],68%
same,Activity,SH-SY5Y [4],Non-Toxic
same,inhibition (INH),[5],16%
CC12CC3CC(C)(C1)CC(N)(C3)C2,Activity,Homo sapiens [1],77%
same,Activity,Homo sapiens [3],78%
ClCCCCn1cc(CN2CCCCC2)c2cc(Br)ccc21,Activity,Homo sapiens [1],68%
same,Activity,SH-SY5Y [2],48%
same,Activity,Homo sapiens [3],62%
same,Activity,SH-SY5Y [4],Non-Toxic
same,inhibition (INH),[5],57%
Cc1ccc2[nH]cc(CN(C)C)c2c1,Activity,Homo sapiens [1],79%
same,Activity,SH-SY5Y [2],59%
same,Activity,Homo sapiens [3],77%
same,Activity,SH-SY5Y [4],Non-Toxic
same,inhibition (INH),[5],10%
Cc1ccc2c(c1)c(CN1CCCCC1)cn2Cc1ccccc1,Activity,Homo sapiens [1],77%
same,inhibition,Bos taurus [6],Active
same,Activity,SH-SY5Y [2],56%
same,inhibition,Bos taurus [7],40%
same,Activity,Homo sapiens [3],78%
same,Activity,SH-SY5Y [4],Non-Toxic
same,inhibition (INH),[5],22%
same,inhibition,Bos taurus [8],Active
COc1ccc2[nH]cc(CCNC(C)=O)c2c1 [MELATONIN],Activity,SH-SY5Y [2],43%
CCOC(=O)CCCn1cc(CN(C)C)c2cc(Br)ccc21,Activity,Homo sapiens [1],76%
same,Activity,Hippocampal neurone,Active
same,Activity,SH-SY5Y [2],58%
same,Activity,Homo sapiens [3],66%
same,Activity,SH-SY5Y [4],Non-Toxic
same,inhibition (INH),[5],13%
Cc1ccc2c(c1)c(CN1CCCCC1)cn2CCCCCl,Activity,Homo sapiens [1],71%
same,Activity,Hippocampal neurone,Active
same,Activity,SH-SY5Y [2],56%
same,Activity,Homo sapiens [3],62%
same,Activity,SH-SY5Y [4],Non-Toxic
same,inhibition (INH),[5],35%
C#CCn1cc(CN(C)C)c2cc(C)ccc21,Activity,Homo sapiens [1],80%
same,Activity,SH-SY5Y [2],12%
same,Activity,Homo sapiens [3],74%
same,Activity,SH-SY5Y [4],Non-Toxic
same,inhibition (INH),[5],14%
CCCCn1cc(CN2CCCCC2)c2cc(C)ccc21,Activity,Homo sapiens [1],69%
same,Activity,SH-SY5Y [2],46%
same,inhibition,Bos taurus [7],Active
same,Activity,Homo sapiens [3],66%
same,Activity,SH-SY5Y [4],Non-Toxic
same,inhibition (INH),[5],21%
CCOC(=O)CCCn1cc(CN2CCCCC2)c2cc(Br)ccc21,Activity,Homo sapiens [1],73%
same,Activity,SH-SY5Y [2],43%
same,Activity,Homo sapiens [3],71%
same,Activity,SH-SY5Y [4],Non-Toxic
same,inhibition (INH),[5],16%
CN(C)Cc1cn(Cc2ccccc2)c2ccc(Br)cc12,Activity,Homo sapiens [1],81%
same,Activity,SH-SY5Y [2],56%
same,Activity,Homo sapiens [3],78%
same,Activity,SH-SY5Y [4],Non-Toxic
same,inhibition (INH),[5],38%
C#CCn1cc(CN2CCCCC2)c2cc(C)ccc21,Activity,Homo sapiens [1],71%
same,Activity,SH-SY5Y [2],42%
same,Activity,Homo sapiens [3],66%
same,Activity,SH-SY5Y [4],Non-Toxic
same,inhibition (INH),[5],25%
CCCCn1cc(CN2CCCCC2)c2cc(Br)ccc21,Activity,Homo sapiens [1],78%
same,Activity,SH-SY5Y [2],71%
same,inhibition,Bos taurus [7],Active
same,Activity,Homo sapiens [3],79%
same,Activity,SH-SY5Y [4],Non-Toxic
same,inhibition (INH),[5],63%
Cc1ccc2c(c1)c(CN1CCCCC1)cn2CCCCN1CCCCC1,Activity,Homo sapiens [1],72%
same,Activity,SH-SY5Y [2],26%
same,Activity,Homo sapiens [3],70%
same,Activity,SH-SY5Y [4],Non-Toxic
same,inhibition (INH),[5],4%
Brc1ccc2c(c1)c(CN1CCCCC1)cn2Cc1ccccc1,Activity,Homo sapiens [1],79%
same,Activity,SH-SY5Y [2],54%
same,inhibition,Bos taurus [7],Active
same,Activity,Homo sapiens [3],70%
same,Activity,SH-SY5Y [4],Non-Toxic
same,inhibition (INH),[5],45%
c1ccc2c(CN3CCCCC3)c[nH]c2c1,Activity,Homo sapiens [1],76%
same,Activity,Cortical neurone [9],Toxic
same,Activity,SH-SY5Y [2],47%
same,Activity,Homo sapiens [3],79%
same,Activity,SH-SY5Y [4],Non-Toxic
same,inhibition (INH),[5],30%
Brc1ccc2[nH]cc(CN3CCCCC3)c2c1,Activity,Homo sapiens [1],74%
same,Activity,SH-SY5Y [2],60%
same,Activity,Homo sapiens [3],67%
same,Activity,SH-SY5Y [4],Non-Toxic
same,inhibition (INH),[5],7%
Brc1ccc2c(c1)c(CN1CCCCC1)cn2CCCCN1CCCCC1,Activity,Homo sapiens [1],73%
same,Activity,Cortical neurone [9],Toxic
same,Activity,Cortical neurone [10],0%
same,Activity,SH-SY5Y [2],61%
same,Activity,Homo sapiens [3],70%
same,Activity,SH-SY5Y [4],Non-Toxic
same,inhibition (INH),[5],19%
CCCCn1cc(CN(C)C)c2cc(Br)ccc21,Activity,Homo sapiens [1],81%
same,Activity,[11],40%
same,Activity,SH-SY5Y [2],66%
same,Activity,Homo sapiens [3],76%
same,Activity,SH-SY5Y [4],Non-Toxic
same,inhibition (INH),[5],14%
COC(=O)C1=C(C)NC(C)=C(C(=O)OC)C1c1ccccc1[N+](=O)[O-] [NIFEDIPINE],inhibition (INH),[12],73%
C#CCn1cc(CN(C)C)c2cc(Br)ccc21,Activity,Homo sapiens [1],70%
same,Activity,SH-SY5Y [2],12%
same,Activity,Homo sapiens [3],64%
same,Activity,SH-SY5Y [4],Non-Toxic
same,inhibition (INH),[5],10%
CN(C)Cc1c[nH]c2ccc(Br)cc12 [BROMOGRAMINE],Activity,Homo sapiens [1],80%
same,Activity,[11],40%
same,Activity,SH-SY5Y [2],47%
same,Activity,Homo sapiens [3],76%
same,Activity,SH-SY5Y [4],Non-Toxic
same,inhibition (INH),[5],3%
CN(C)Cc1cn(CCCCN2CCCCC2)c2ccc(Br)cc12,Activity,Homo sapiens [1],73%
same,Activity,SH-SY5Y [2],31%
same,Activity,Homo sapiens [3],68%
same,Activity,SH-SY5Y [4],Non-Toxic
same,inhibition (INH),[5],14%
CN(C)Cc1c[nH]c2ccccc12 [GRAMINE],Activity,Homo sapiens [1],80%
same,Activity,SH-SY5Y [2],45%
same,inhibition,Bos taurus [7],Active
same,Activity,Homo sapiens [3],76%
same,inhibition (INH),[5],25%
Cc1ccc2c(c1)c(CN(C)C)cn2Cc1ccccc1,Activity,Homo sapiens [1],73%
same,Activity,SH-SY5Y [2],44%
same,Activity,Homo sapiens [3],66%
same,Activity,SH-SY5Y [4],Non-Toxic
same,inhibition (INH),[5],18%
Cc1ccc2[nH]cc(CN3CCCCC3)c2c1,Activity,Homo sapiens [1],71%
same,Activity,SH-SY5Y [2],38%
same,Activity,Homo sapiens [3],69%
same,Activity,SH-SY5Y [4],Non-Toxic
same,inhibition (INH),[5],16%

# Reference: ChEMBL document CHEMBL4477210, “Gramine Derivatives Targeting Ca(2+) Channels and Ser/Thr Phosphatases: A New Dual Strategy for the Treatment of Neurodegenerative Diseases” (J Med Chem, 2016)
